Active and inactive are the calls of the source.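 The calls were made as follows, unless noted: active = inhibition of the reporter signal at or above 50%; inactive = inhibition below 50%.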

Consider 14 compounds from PubChem BioAssay.

Test [1] in a line: inhibitors of TNFa-induced NFkB p65 translocation, primary screen, imaging, HUVEC, MLSMR starter and 10KST1 sets (AID 438;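 active = inhibition above 20% together with a positive visual image hit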;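 also: compound added about 3h40 before a 20 min TNFalpha stimulation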;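 as to inhibition: signal is the nuclear over cytoplasmic p65 intensity ratio per well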). The settings on record: HUVEC TNFa-induced p65 nuclear translocation; cell count: measured here: nuclei count (cytotoxicity indicator), at 2.08 µM; inhibition: at 2 µM, stronger effect = higher value, 0% TNFa-plus-vehicle, 100% no-TNFa wells.
Test [2] is described as follows: inhibitors of mutant huntingtin aggregation, primary screen, imaging, exon1htt(103Q)mCFP cells, high-content imaging (AID 483;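 active = visual image review flags a hit and inhibition of aggregation exceeds 20%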;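 also: compound exposure lasted 3 days before fixation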;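 as to nuclei count: percent of the per-plate median nuclei count of sample wells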). The settings on record: exon1htt(103Q)mCFP cell line, aggregate imaging, at 2 µM; inhibition of aggregation: stronger effect = higher value; nuclei count: measured here: cell count, toxicity.
The nature of test [3]: inhibitors of E-selectin induction by TNFa, primary screen, imaging, HUVEC, immunofluorescence, MLSMR starter and 10KST1 sets (AID 487;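 active = visually confirmed hit in the image check and inhibition above 20%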;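 as to inhibition: signal is fraction of cell area covered by stained E-selectin grains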;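 as to nuclei count: 100% = median nuclei count of all wells on the same plate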). The settings on record: HUVEC TNFalpha-induced E-selectin immunofluorescence imaging, at 2 µM; inhibition: stronger effect = higher value; nuclei count: measured here: cell number, toxicity.
Test [4] deals with Voltage-gated potassium channel subunit beta-2 (Rattus norvegicus) (UniProt P62483). In words: KvBeta enzyme negative modulators, primary screen, biochemical, NADPH fluorescence (AID 622;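 active = fluorescence slope higher than the sample average by over 3 SD, cut at about -0.22 in these data, passing the limit was not always enough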;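 also: slope of raw intensity against log time taken from 70 to 1610 s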). The note with it: recombinant KvBeta, 4-cyanobenzaldehyde reduction, at 10 µM, stronger effect = higher value.
Chain of Voltage-gated potassium channel subunit beta-2 (Rattus norvegicus) (P62483 whole entry, looked up): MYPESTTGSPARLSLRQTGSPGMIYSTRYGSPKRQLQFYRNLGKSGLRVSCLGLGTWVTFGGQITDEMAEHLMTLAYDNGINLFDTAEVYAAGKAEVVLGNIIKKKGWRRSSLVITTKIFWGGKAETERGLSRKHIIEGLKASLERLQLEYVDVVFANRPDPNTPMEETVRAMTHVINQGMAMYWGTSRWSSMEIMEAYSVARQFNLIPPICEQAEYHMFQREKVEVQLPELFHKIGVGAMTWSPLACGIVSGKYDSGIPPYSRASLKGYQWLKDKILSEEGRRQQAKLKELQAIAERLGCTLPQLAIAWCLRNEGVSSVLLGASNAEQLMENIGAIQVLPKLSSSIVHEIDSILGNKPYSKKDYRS
Test [5] has the same target. As to the kind of experiment: KvBeta positive modulators, primary screen, biochemical, NADPH fluorescence (AID 623;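 active = NADPH fluorescence slope more negative than the mean of all samples by about 3 SD, 99.7% confidence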;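 also: fluorescence intensity change per second fitted from 20 to 320 s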). The note with it: Recombinant KvBeta, NADPH fluorescence decrease slope, 10 min; at 10 µM; stronger effect = lower value.
The target of test [6] is Muscarinic acetylcholine receptor M4 (Homo sapiens) (UniProt P08173). As to the kind of experiment: compounds altering M4/GIRK thallium flux, either direction, primary screen, M4 allosteric agonist project, cell-based, HEK293 M4/GIRK, BTC-AM (AID 625;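 active = fluorescence slope after compound addition differing from the mean of all tested samples at 99.7% confidence, mostly higher but some lower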;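 also: thallium influx through GIRK channels coupled to M4 in HEK293 cells with BTC-AM dye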). The note with it: at 10 µM, actives lie on both sides. The procedure, abridged: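 assay system = HEK293 cells with M4 receptor and GIRK channels | medium = pH 7.3 thallium assay buffer | doses = 10 µM final, single point | timing = cells overnight at 37 °C, BTC-AM loading 1 h, reads 2 min total | signal = BTC-AM fluorescence, 1 Hz kinetic reads | read-out = post-addition slope, 15–24 s, of baseline-normalized fluorescence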
Chain of Muscarinic acetylcholine receptor M4 (Homo sapiens) (P08173 whole entry, looked up): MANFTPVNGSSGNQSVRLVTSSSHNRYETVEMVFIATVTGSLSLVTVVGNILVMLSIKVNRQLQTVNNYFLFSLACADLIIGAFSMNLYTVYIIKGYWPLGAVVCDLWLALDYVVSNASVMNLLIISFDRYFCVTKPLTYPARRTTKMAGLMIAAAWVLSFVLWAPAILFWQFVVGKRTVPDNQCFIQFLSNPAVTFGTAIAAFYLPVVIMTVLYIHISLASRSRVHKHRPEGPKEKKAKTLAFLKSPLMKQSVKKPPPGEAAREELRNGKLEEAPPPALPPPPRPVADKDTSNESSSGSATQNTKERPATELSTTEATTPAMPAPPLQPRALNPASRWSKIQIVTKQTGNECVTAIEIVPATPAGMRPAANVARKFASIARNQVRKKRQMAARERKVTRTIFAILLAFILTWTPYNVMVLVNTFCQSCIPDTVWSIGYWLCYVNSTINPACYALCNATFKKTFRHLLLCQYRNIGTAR

Test [7] can be described thus: inhibitors of Sendai virus-induced IRF3 signaling, primary screen, TLR/RLR signaling modifier project, cell-based, Sendai virus stimulus, luciferase, 10K MLSCN set (AID 602276;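 active = inhibition at or above 50% at 10 µM; inactive = inhibition below 50%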;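 also: firefly luciferase from ISG56 promoter only with Renilla not read in this screen; 0% = Sendai virus plus DMSO and 100% = medium plus DMSO without virus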). The settings on record: HEK293 RL24 IRF3 luciferase reporter, at 10 µM, stronger effect = higher value. For orientation: Reporter assays use an easily measured gene product as a stand-in for the process of interest.

Test [8] in a line: inhibitors of poly I:C-induced TLR3 signaling, primary screen, cell-based, poly I:C stimulus, luciferase, 10K MLSCN set (AID 602277). The settings on record: HEK293-TLR3 RL24 IRF3 luciferase reporter, at 10 µM, stronger effect = higher value.

For the compound `Cc1ccc(S(=O)(=O)n2nc(OC(=O)c3ccco3)cc2N)cc1`, in test [1], the cell count worked out at 512. The inhibition (usually the relative decrease from the control value, in per cent) is -8.3% (inactive) in test [1], -8.9% (inactive) in test [3], -8.24% (inactive) in test [7] and -6.95% (inactive) in test [8]. For the same compound, the inhibition of aggregation in test [2] is -12% (inactive). Moreover, the figures for the nuclei count in test [2] and in test [3] were 115% and 150%, respectively. Also, the fluorescence slope in test [4] is -0.554 (inactive); in test [6] it was 0.00488 (inactive). For the same compound, the NADPH fluorescence slope in test [5] is -9.4e-05 (inactive).
For `CC1CCCC(NC(=O)CN2CCN(Cc3ccc(Cl)cc3)C2=O)C1C` (centres undefined), the cell count in test [1] is 512. Further, the inhibition was -6% (inactive) in test [1], -27.1% (inactive) in test [3], 14.7% (inactive) in test [7] and 20.9% (inactive) in test [8]. Further, the inhibition of aggregation in test [2] was -24.6% (inactive). In addition, the results for the nuclei count in test [2] and in test [3] were 58.8% and 98%, respectively. Besides, the fluorescence slope in test [4] is -0.553 (inactive); in test [6] it was 0.00646 (inactive). The NADPH fluorescence slope in test [5] was -3.7e-05 (inactive).
For `O=C(NCCCN1CCOCC1)C1CC(=O)N(CCc2ccccc2)C1` (centres undefined), the cell count in test [1] stood at 295. For the same compound, the inhibition was -1% (inactive) in test [1], -88% (inactive) in test [3], 15.2% (inactive) in test [7] and 22.3% (inactive) in test [8]. Besides, the inhibition of aggregation in test [2] is 0.4% (inactive). Also, the figures for the nuclei count in test [2] and in test [3] were 104% and 117%, respectively. In addition, the fluorescence slope in test [4] was -0.545 (inactive); in test [6], 0.00479 (inactive). Also, in test [5], the NADPH fluorescence slope was 1.7e-05 (inactive).
Consider `O=C(CSc1nc2ccccc2o1)N1CCN(c2ccc(Cl)cc2)CC1`, for which the cell count in test [1] amounted to 301. For the same compound, the inhibition in test [1] is -0.5% (inactive); in test [3] it was -47% (inactive); in test [7] it was 16.8% (inactive); in test [8] it was 7.29% (inactive). For the same compound, the inhibition of aggregation in test [2] was -13.9% (inactive). Also, the nuclei count in test [2] amounted to 117%; in test [3], 124%. Also, the figures for the fluorescence slope in test [4] and in test [6] were -0.576 (inactive) and 0.00749 (inactive), respectively. The NADPH fluorescence slope in test [5] was -3.9e-05 (inactive).
Consider `CCN1CCN(CCCNC(=O)c2cn(CCOC)c(=O)c3c2c2ccccc2n3C)CC1`, for which the cell count in test [1] came to 451. Besides, the inhibition in test [1] is -6.3% (inactive); in test [3], -2.9% (inactive); in test [7], -6.82% (inactive); in test [8], 0.455% (inactive). The inhibition of aggregation in test [2] was 5.8% (inactive). Further, the nuclei count in test [2] came to 103%; in test [3] it was 106%. Further, the values for the fluorescence slope in test [4] and in test [6] were -0.569 (inactive) and 0.00513 (inactive), respectively. In addition, in test [5], the NADPH fluorescence slope was -1.9e-06 (inactive).
With `O=C(Cn1ccc2ccccc2c1=O)NCCC(=O)N1CCN(C2CCCCC2)CC1`, the cell count in test [1] is 510. For the same compound, the inhibition in test [1] is -3.8% (inactive); in test [3], 15.7% (inactive); in test [7] it was 9.9% (inactive); in test [8] it was 18.5% (inactive). Also, the inhibition of aggregation in test [2] is 10.9% (inactive). Moreover, the figures for the nuclei count in test [2] and in test [3] were 83.8% and 110%, respectively. Also, the fluorescence slope is -0.395 (inactive) in test [4] and 0.00596 (inactive) in test [6]. In addition, the NADPH fluorescence slope in test [5] is 2.2e-05 (inactive).
As to `Cn1c(=O)c(-c2ccccc2)nn2c3ccccc3nc12`, the cell count in test [1] stood at 704. For the same compound, the inhibition in test [1] is -35.3% (inactive); in test [3] it was -79.5% (inactive); in test [7], 13.7% (inactive); in test [8], 17.5% (inactive). In addition, the inhibition of aggregation in test [2] is 22.1% (inactive). Moreover, the results for the nuclei count in test [2] and in test [3] were 96.1% and 113%, respectively. For the same compound, the results for the fluorescence slope in test [4] and in test [6] were -0.19 (inactive) and 0.00522 (inactive), respectively. Besides, the NADPH fluorescence slope in test [5] was 4.4e-07 (inactive).
As for `COC(=O)COc1ccc(S(=O)(=O)NCCC2=CCCCC2)cc1`, in test [1], the cell count came to 515. In addition, the inhibition in test [1] is -0.5% (inactive); in test [3], -31.4% (inactive); in test [7], 15.8% (inactive); in test [8] it was 20.7% (inactive). For the same compound, in test [2], the inhibition of aggregation is 29% (inactive). Moreover, the nuclei count in test [2] is 79.1%; in test [3], 107%. Also, the fluorescence slope is -0.544 (inactive) in test [4] and 0.00377 (inactive) in test [6]. Further, in test [5], the NADPH fluorescence slope was -2.1e-05 (inactive).
Regarding `COc1ccc(C2C(C(=O)c3sc(C)nc3C)=C(O)C(=O)N2CCN2CCOCC2)cc1` (centres undefined), the cell count in test [1] was 438. Also, the inhibition in test [1] is 4.5% (inactive); in test [3], 31.3% (inactive); in test [7] it was 4% (inactive); in test [8] it was 1.15% (inactive). In addition, the inhibition of aggregation in test [2] was 0.7% (inactive). The nuclei count in test [2] was found to be 107%; in test [3], 84.8%. Besides, the fluorescence slope is -0.531 (inactive) in test [4] and 0.00651 (inactive) in test [6]. Moreover, in test [5], the NADPH fluorescence slope is -5.5e-05 (inactive).
As to `CC(=O)Nc1ccc(S(=O)(=O)N2CCN(Cc3ccncc3)CC2)cc1`, the cell count in test [1] was determined as 679. The inhibition in test [1] is -5.8% (inactive); in test [3] it was -26.1% (inactive); in test [7], 18.9% (inactive); in test [8], 16.4% (inactive). Also, the inhibition of aggregation in test [2] was -14% (inactive). The nuclei count in test [2] came out at 123%; in test [3] it was 126%. For the same compound, the fluorescence slope was -0.451 (inactive) in test [4] and 0.00451 (inactive) in test [6]. Further, in test [5], the NADPH fluorescence slope was -3.2e-05 (inactive).
As for `Cc1nnc(SCc2cnc(-c3ccccc3)o2)[nH]c1=O`, in test [1], the cell count was 332. Also, the inhibition in test [1] was -2.2% (inactive); in test [3] it was -82.5% (inactive); in test [7], 10.2% (inactive); in test [8], 12.4% (inactive). Also, the inhibition of aggregation in test [2] was 12.4% (inactive). For the same compound, the nuclei count in test [2] was determined as 92.7%; in test [3], 118%. The fluorescence slope is -0.591 (inactive) in test [4] and 0.00323 (inactive) in test [6]. Besides, the NADPH fluorescence slope in test [5] is -1.9e-05 (inactive).
For the compound `O=C(N1CCCCCC1)N1CCN(C(=O)N2CCOCC2)CC1`, the cell count in test [1] is 437. Further, the inhibition in test [1] was -13.3% (inactive); in test [3], -24.8% (inactive); in test [7] it was 3.08% (inactive); in test [8], -6.18% (inactive). Also, the inhibition of aggregation in test [2] is 7.7% (inactive). Besides, the nuclei count in test [2] was 99.6%; in test [3] it was 134%. Besides, the fluorescence slope was -0.563 (inactive) in test [4] and 0.00574 (inactive) in test [6]. The NADPH fluorescence slope in test [5] is -1.7e-05 (inactive).
Regarding `CCN(CC)CCNC(=O)C1CCN(S(=O)(=O)N2CCCCC2)CC1`, the cell count in test [1] was determined as 634. In addition, the inhibition in test [1] is 2.6% (inactive); in test [3], -41.5% (inactive); in test [7], 11.3% (inactive); in test [8] it was 15.8% (inactive). In addition, in test [2], the inhibition of aggregation is -30.2% (inactive). Further, the nuclei count in test [2] was determined as 48.9%; in test [3], 109%. Further, the fluorescence slope was -0.412 (inactive) in test [4] and 0.00434 (inactive) in test [6]. In test [5], the NADPH fluorescence slope is 2.2e-05 (inactive).
On to `COCCCNC(=O)CC(NS(=O)(=O)c1ccc(Cl)cc1)c1ccco1` (centres undefined), for which, in test [1], the cell count worked out at 402. For the same compound, the inhibition was 0.3% (inactive) in test [1], -62.8% (inactive) in test [3], 11.7% (inactive) in test [7] and 20.4% (inactive) in test [8]. Moreover, in test [2], the inhibition of aggregation is -20.4% (inactive). For the same compound, the nuclei count in test [2] turned out to be 112%; in test [3] it was 121%. Moreover, the fluorescence slope in test [4] is -0.541 (inactive); in test [6], 0.00644 (inactive). For the same compound, the NADPH fluorescence slope in test [5] is -4.5e-05 (inactive).
